Published values from different studies.
Lines come from different studies, so protocols differ.
Target: Ephrin type-B receptor 3 (EPHB3, Homo sapiens, UniProt P54753)
Residues used in one study (P54753 34-998): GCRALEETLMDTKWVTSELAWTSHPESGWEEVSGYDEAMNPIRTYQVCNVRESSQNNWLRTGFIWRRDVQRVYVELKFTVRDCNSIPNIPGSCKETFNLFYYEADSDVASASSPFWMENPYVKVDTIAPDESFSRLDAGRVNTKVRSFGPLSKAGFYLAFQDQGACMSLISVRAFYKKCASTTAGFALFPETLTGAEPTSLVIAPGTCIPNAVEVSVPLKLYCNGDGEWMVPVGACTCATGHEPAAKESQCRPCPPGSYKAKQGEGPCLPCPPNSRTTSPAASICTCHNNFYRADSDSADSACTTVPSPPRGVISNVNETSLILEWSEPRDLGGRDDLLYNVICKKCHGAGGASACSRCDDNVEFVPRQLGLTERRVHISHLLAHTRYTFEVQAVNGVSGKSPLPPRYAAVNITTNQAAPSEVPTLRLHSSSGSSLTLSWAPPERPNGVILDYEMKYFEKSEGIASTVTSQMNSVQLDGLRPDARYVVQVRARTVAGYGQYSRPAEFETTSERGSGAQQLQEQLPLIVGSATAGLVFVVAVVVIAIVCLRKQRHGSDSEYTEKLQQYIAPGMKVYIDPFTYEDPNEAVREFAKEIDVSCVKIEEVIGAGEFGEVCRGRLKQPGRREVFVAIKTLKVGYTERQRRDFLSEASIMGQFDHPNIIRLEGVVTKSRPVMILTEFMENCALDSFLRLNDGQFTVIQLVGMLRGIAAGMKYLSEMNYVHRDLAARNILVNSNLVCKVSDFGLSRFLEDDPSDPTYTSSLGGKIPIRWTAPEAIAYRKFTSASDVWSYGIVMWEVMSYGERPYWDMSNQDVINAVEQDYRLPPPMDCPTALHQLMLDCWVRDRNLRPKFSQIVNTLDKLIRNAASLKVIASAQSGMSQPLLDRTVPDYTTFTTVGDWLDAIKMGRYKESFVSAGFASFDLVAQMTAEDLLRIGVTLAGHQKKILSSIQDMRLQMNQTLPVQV

SMILES	read-out	mode	method	concentration	measurement	value
CC(C)(C)c1cc(C=C(C#N)C#N)cc(Br)c1O	enzyme activity	inhibitor		0.5 µM	remaining activity	107%
Cn1cc(-c2cccc(N3CCc4c(sc5c4CC(C)(C)C5)C3=O)c2CO)cc(Nc2ccncn2)c1=O	enzyme activity	inhibitor		1 µM	inhibition	1%
N#CC1(c2ccccn2)CCN(Cc2cc(C(=O)O)c(=O)n3ccccc23)CC1	cell-free assay		competition with immobilised ligand	1 µM	remaining binding	92%
Cn1cc(-c2cc(F)cc(N3CCn4c(cc5c4CCCC5)C3=O)c2CO)cc(Nc2ccc(N3CCN(C4COC4)CC3)cn2)c1=O	enzyme activity	inhibitor		0.1 µM	inhibition	7%
Cc1nn(C)cc1-c1nc2c(N3CCN(Cc4ccc(Cl)cc4)CC3)c(Cl)cnc2[nH]1	binding		competition with immobilised ligand	1 µM	remaining binding	77%
O=c1[nH]c2ccccc2n1C1CCN(Cc2ccc(-c3[nH]c4cc5ncnc5cc4nc3-c3ccccc3)cc2)CC1	cell-free assay			0.5 µM	remaining signal	104%
COc1cc(Nc2ncc(F)c(Nc3ccc4c(n3)NC(=O)C(C)(C)O4)n2)cc(OC)c1OC	binding			10 µM	inhibition	0%
Cn1cncc1[C@](O)(COc1ccc(C#N)cc1-c1ccc(OC(F)(F)F)cc1)c1ccc(C#N)cc1	cell-free assay		competition with immobilised ligand	1 µM	remaining binding	100%
COc1ncccc1-c1cnn2ccc(N3CCN(C(=O)OC(C)C)CC3)nc12	binding		competition with immobilised ligand	1 µM	remaining binding	100%
